{"source": "ChEMBL document CHEMBL5724801", "about": "“EUbOPEN Chemogenomics Library - Multiplex” (2024)", "key": {"HEK-293T": {"test_system": "HEK-293T", "test": "Multiplex assay against HEK293T", "type": "toxicity, cell-based", "settings": "human", "how_it_was_run": "(§1)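 Per cents of healthy-nucleus cells form the tubulin, mitochondrial-mass and membrane-permeability phenotype values. Live cells were stained at seeding with Hoechst33342, BioTracker Green Microtubule Cytoskeleton Dye, MitoTracker Red and Annexin V Alexa Fluor 680. After compound addition they were imaged on a CQ1 microscope at 37°C and 5% CO2, and CellPathfinder machine-learning gating split them into Hoechst high-intensity objects or normal cells, normal cells into healthy, pyknosed or fragmented nuclei, and pyknosed cells into mitotic or apoptotic.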"}, "U2OS": {"test_system": "U2OS", "test": "Multiplex assay against U2OS", "type": "toxicity, cell-based", "settings": "human", "how_it_was_run": "as §1"}, "[1]": {"settings": "24 h, 10 µM, compound concentration 10 uM"}, "[2]": {"settings": "48 h, 1 µM, compound concentration 1 uM"}, "[3]": {"settings": "48 h, 10 µM, compound concentration 10 uM"}, "[4]": {"settings": "12 h, 1 µM, compound concentration 1 uM"}, "[5]": {"settings": "12 h, 10 µM, compound concentration 10 uM"}, "[6]": {"settings": "24 h, 1 µM, compound concentration 1 uM"}}, "note": "Values joined by “and” are separate entries in the source; they are usually repeats but may differ in a detail not shown here. Equal values may be shown once.", "data": [{"smiles": "CC1(COc2ccc3c(c2)ncn3-c2ccc3cccc(N4CCC(N)CC4)c3n2)COC1", "note": "[CRENOLANIB]", "values": [{"measurement": "Population Membrane Permeable-Phenotype (%)", "setting": "HEK-293T; [1]", "result": 0, "unit": "%"}, {"measurement": "Population Mitochondria Different-Phenotype (%)", "setting": "HEK-293T; [1]", "result": "89% and 94%"}, {"measurement": "Population Mitotic Cells (%)", "setting": "HEK-293T; [1]", "result": 27, "unit": "%"}, {"measurement": "Population Normal (%)", "setting": "HEK-293T; [1]", "result": "43% and 36%"}, {"measurement": "Population Pyknosed Nuclei (%)", "setting": "HEK-293T; [1]", "result": "23% and 14%"}, {"measurement": "Population Tubulin-Different-Phenotype (%)", "setting": "HEK-293T; [1]", "result": "92% and 73%"}, {"measurement": "Total Cell Count", "setting": "HEK-293T; [1]", "result": "394 and 334"}, {"measurement": "Population Apoptotic (%)", "setting": "HEK-293T; [2]", "result": "29% and 47%"}, {"measurement": "Population Fragmented Nuclei (%)", "setting": "HEK-293T; [2]", "result": "19% and 23%"}, {"measurement": "Population Healthy Nuclei (%)", "setting": "HEK-293T; [2]", "result": "72% and 70%"}, {"measurement": "Population Hoechst High Intensity Objects (%)", "setting": "HEK-293T; [2]", "result": 1, "unit": "%"}, {"measurement": "Population Membrane Permeable-Phenotype (%)", "setting": "HEK-293T; [2]", "result": 1, "unit": "%"}, {"measurement": "Population Mitochondria Different-Phenotype (%)", "setting": "HEK-293T; [2]", "result": "17% and 21%"}, {"measurement": "Population Mitotic Cells (%)", "setting": "HEK-293T; [2]", "result": "70% and 52%"}, {"measurement": "Population Normal (%)", "setting": "HEK-293T; [2]", "result": 98, "unit": "%"}, {"measurement": "Population Pyknosed Nuclei (%)", "setting": "HEK-293T; [2]", "result": "7% and 6%"}, {"measurement": "Population Tubulin-Different-Phenotype (%)", "setting": "HEK-293T; [2]", "result": "10% and 14%"}, {"measurement": "Total Cell Count", "setting": "HEK-293T; [2]", "result": "844 and 639"}, {"measurement": "Population Apoptotic (%)", "setting": "HEK-293T; [3]", "result": "86% and 84%"}, {"measurement": "Population Fragmented Nuclei (%)", "setting": "HEK-293T; [3]", "result": "51% and 47%"}, {"measurement": "Population Healthy Nuclei (%)", "setting": "HEK-293T; [3]", "result": "17% and 22%"}, {"measurement": "Population Hoechst High Intensity Objects (%)", "setting": "HEK-293T; [3]", "result": "41% and 49%"}, {"measurement": "Population Membrane Permeable-Phenotype (%)", "setting": "HEK-293T; [3]", "result": 0, "unit": "%"}, {"measurement": "Population Mitochondria Different-Phenotype (%)", "setting": "HEK-293T; [3]", "result": "97% and 96%"}, {"measurement": "Population Mitotic Cells (%)", "setting": "HEK-293T; [3]", "result": "13% and 15%"}, {"measurement": "Population Normal (%)", "setting": "HEK-293T; [3]", "result": "59% and 50%"}, {"measurement": "Population Pyknosed Nuclei (%)", "setting": "HEK-293T; [3]", "result": 30, "unit": "%"}, {"measurement": "Population Tubulin-Different-Phenotype (%)", "setting": "HEK-293T; [3]", "result": "95% and 96%"}, {"measurement": "Total Cell Count", "setting": "HEK-293T; [3]", "result": "400 and 298"}, {"measurement": "Population Apoptotic (%)", "setting": "U2OS; [4]", "result": "58% and 25%"}, {"measurement": "Population Fragmented Nuclei (%)", "setting": "U2OS; [4]", "result": "36% and 28%"}, {"measurement": "Population Healthy Nuclei (%)", "setting": "U2OS; [4]", "result": "50% and 60%"}, {"measurement": "Population Hoechst High Intensity Objects (%)", "setting": "U2OS; [4]", "result": "9% and 13%"}, {"measurement": "Population Membrane Permeable-Phenotype (%)", "setting": "U2OS; [4]", "result": "87% and 82%"}, {"measurement": "Population Mitochondria Different-Phenotype (%)", "setting": "U2OS; [4]", "result": "51% and 73%"}, {"measurement": "Population Mitotic Cells (%)", "setting": "U2OS; [4]", "result": "41% and 75%"}, {"measurement": "Population Normal (%)", "setting": "U2OS; [4]", "result": "90% and 86%"}, {"measurement": "Population Pyknosed Nuclei (%)", "setting": "U2OS; [4]", "result": "13% and 10%"}, {"measurement": "Population Tubulin-Different-Phenotype (%)", "setting": "U2OS; [4]", "result": "92% and 88%"}, {"measurement": "Total Cell Count", "setting": "U2OS; [4]", "result": "143 and 86"}, {"measurement": "Population Apoptotic (%)", "setting": "U2OS; [5]", "result": "81% and 92%"}, {"measurement": "Population Fragmented Nuclei (%)", "setting": "U2OS; [5]", "result": "43% and 37%"}, {"measurement": "Population Healthy Nuclei (%)", "setting": "U2OS; [5]", "result": "11% and 21%"}, {"measurement": "Population Hoechst High Intensity Objects (%)", "setting": "U2OS; [5]", "result": "21% and 24%"}, {"measurement": "Population Membrane Permeable-Phenotype (%)", "setting": "U2OS; [5]", "result": "76% and 47%"}, {"measurement": "Population Mitochondria Different-Phenotype (%)", "setting": "U2OS; [5]", "result": "80% and 76%"}, {"measurement": "Population Mitotic Cells (%)", "setting": "U2OS; [5]", "result": "18% and 7%"}, {"measurement": "Population Normal (%)", "setting": "U2OS; [5]", "result": "78% and 75%"}, {"measurement": "Population Pyknosed Nuclei (%)", "setting": "U2OS; [5]", "result": "44% and 41%"}, {"measurement": "Population Tubulin-Different-Phenotype (%)", "setting": "U2OS; [5]", "result": "88% and 85%"}, {"measurement": "Total Cell Count", "setting": "U2OS; [5]", "result": 274}, {"measurement": "Population Apoptotic (%)", "setting": "U2OS; [6]", "result": "71% and 54%"}, {"measurement": "Population Fragmented Nuclei (%)", "setting": "U2OS; [6]", "result": "39% and 25%"}, {"measurement": "Population Healthy Nuclei (%)", "setting": "U2OS; [6]", "result": "45% and 62%"}, {"measurement": "Population Hoechst High Intensity Objects (%)", "setting": "U2OS; [6]", "result": "9% and 10%"}, {"measurement": "Population Membrane Permeable-Phenotype (%)", "setting": "U2OS; [6]", "result": "71% and 67%"}, {"measurement": "Population Mitochondria Different-Phenotype (%)", "setting": "U2OS; [6]", "result": "62% and 67%"}, {"measurement": "Population Mitotic Cells (%)", "setting": "U2OS; [6]", "result": "28% and 45%"}, {"measurement": "Population Normal (%)", "setting": "U2OS; [6]", "result": "90% and 89%"}, {"measurement": "Population Pyknosed Nuclei (%)", "setting": "U2OS; [6]", "result": "14% and 12%"}, {"measurement": "Population Tubulin-Different-Phenotype (%)", "setting": "U2OS; [6]", "result": "87% and 72%"}, {"measurement": "Total Cell Count", "setting": "U2OS; [6]", "result": "156 and 98"}, {"measurement": "Population Apoptotic (%)", "setting": "U2OS; [1]", "result": "93% and 100%"}, {"measurement": "Population Fragmented Nuclei (%)", "setting": "U2OS; [1]", "result": "46% and 53%"}, {"measurement": "Population Healthy Nuclei (%)", "setting": "U2OS; [1]", "result": "8% and 11%"}, {"measurement": "Population Hoechst High Intensity Objects (%)", "setting": "U2OS; [1]", "result": "37% and 36%"}, {"measurement": "Population Membrane Permeable-Phenotype (%)", "setting": "U2OS; [1]", "result": "42% and 44%"}, {"measurement": "Population Mitochondria Different-Phenotype (%)", "setting": "U2OS; [1]", "result": "50% and 77%"}, {"measurement": "Population Mitotic Cells (%)", "setting": "U2OS; [1]", "result": "6% and 0%"}, {"measurement": "Population Normal (%)", "setting": "U2OS; [1]", "result": "62% and 63%"}, {"measurement": "Population Pyknosed Nuclei (%)", "setting": "U2OS; [1]", "result": "45% and 34%"}, {"measurement": "Population Tubulin-Different-Phenotype (%)", "setting": "U2OS; [1]", "result": "50% and 77%"}, {"measurement": "Total Cell Count", "setting": "U2OS; [1]", "result": 254}, {"measurement": "Population Apoptotic (%)", "setting": "U2OS; [2]", "result": "88% and 62%"}, {"measurement": "Population Fragmented Nuclei (%)", "setting": "U2OS; [2]", "result": "41% and 37%"}, {"measurement": "Population Healthy Nuclei (%)", "setting": "U2OS; [2]", "result": "43% and 48%"}, {"measurement": "Population Hoechst High Intensity Objects (%)", "setting": "U2OS; [2]", "result": "8% and 4%"}, {"measurement": "Population Membrane Permeable-Phenotype (%)", "setting": "U2OS; [2]", "result": "35% and 53%"}, {"measurement": "Population Mitochondria Different-Phenotype (%)", "setting": "U2OS; [2]", "result": "40% and 37%"}, {"measurement": "Population Normal (%)", "setting": "U2OS; [2]", "result": "91% and 95%"}, {"measurement": "Population Pyknosed Nuclei (%)", "setting": "U2OS; [2]", "result": "14% and 13%"}, {"measurement": "Population Tubulin-Different-Phenotype (%)", "setting": "U2OS; [2]", "result": "44% and 51%"}, {"measurement": "Total Cell Count", "setting": "U2OS; [2]", "result": 186}, {"measurement": "Population Apoptotic (%)", "setting": "U2OS; [3]", "result": 100, "unit": "%"}, {"measurement": "Population Fragmented Nuclei (%)", "setting": "U2OS; [3]", "result": "51% and 57%"}, {"measurement": "Population Healthy Nuclei (%)", "setting": "U2OS; [3]", "result": "11% and 13%"}, {"measurement": "Population Hoechst High Intensity Objects (%)", "setting": "U2OS; [3]", "result": "42% and 29%"}, {"measurement": "Population Membrane Permeable-Phenotype (%)", "setting": "U2OS; [3]", "result": "43% and 50%"}, {"measurement": "Population Mitochondria Different-Phenotype (%)", "setting": "U2OS; [3]", "result": "37% and 35%"}, {"measurement": "Population Mitotic Cells (%)", "setting": "U2OS; [3]", "result": 0, "unit": "%"}, {"measurement": "Population Normal (%)", "setting": "U2OS; [3]", "result": "58% and 70%"}, {"measurement": "Population Pyknosed Nuclei (%)", "setting": "U2OS; [3]", "result": "37% and 28%"}, {"measurement": "Population Tubulin-Different-Phenotype (%)", "setting": "U2OS; [3]", "result": "56% and 28%"}, {"measurement": "Total Cell Count", "setting": "U2OS; [3]", "result": "250 and 144"}]}]}
